Bioassay records deposited in PubChem BioAssay by several laboratories.
Hits are enriched below; roughly 8.9% of the tested compounds scored in any of these assays.
MT stabilizer = microtubule stabilization, imaging screen. HeLa tubulin immunostaining HCS, 24 h; share of cells brighter than vehicle mean+2SD. % tubulin-high responders, % at 10 µM. hit rate 0.83% among 200,000. AID 2205;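 active means plate Z-score above 3 for both tubulin-high and condensed-nucleus cell shares, with cell loss under 80%, at 10 µM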;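 further: anti alpha tubulin signal scored within the nucleus-defined area of each cell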
HSV replic up = HSV replication enhancement; HSV replication augmentation in cells, fold increase; maximum fold increase; hit rate 0.005% among 220,000; in the data active means maximum fold increase above about 1.5; tested in PC3 cells
Dynein cargo inh = blocks dynein driven cargo transport along microtubules; z-score, hits read low; AID 1381; 3617.4 mouse cells, GR-EGFP nuclear translocation imaging; test concentration mostly 20 µM; stimulated with dexamethasone, 1 µM; hits give low values; hit rate 0.47% among 220,000;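 active means plate z-score of nuclear minus cytoplasmic receptor signal below a set negative limit, without overly bright fluorescence or cell loss, cut at about -3.5 in these data, passing the limit was not always enough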;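 further: z-score of nuclear minus cytoplasmic ring GR-EGFP intensity difference per well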
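medium = tetracycline-free induction medium containing charcoal-stripped FBS | also added = 1.0 µM final dexamethasone stimulus | schedule = 48 h induction, 1 h compound, 30 min dex at 37 °C | technique = fixed, Hoechst-stained cells imaged at 10x for EGFP | measure = GR-EGFP nuclear translocation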
b-catenin transl = alters nuclear translocation of beta-catenin in HeLa cells; immunofluorescence imaging; nuclear translocation activity, % at 5 µM; hit rate 0.3% among 190,000; AID 1665;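 active means nuclear translocation activity above 50% at 5 µM, with a well cell count of 50 or more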;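 further: per-cell ratio of nuclear to cytoplasmic median beta-catenin stain intensity; plate controls were DMSO negative control for no effect and GSK-3 inhibitor IX positive control for full effect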
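System: Human HeLa cells, endogenous beta-catenin | Compound dosing: 5 µM primary, 0.02–20 µM confirmation | Timing: 24 h compound exposure at 37°C, 5% CO2 | Measured by: Fluorescence imaging of beta-catenin antibody stain plus DAPI | Read-out basis: % activation of per-cell nuclear versus cytoplasmic median beta-catenin signal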
L major viab = reduces viability of Leishmania major promastigotes; resazurin fluorescence viability; inhibition, % at 10 µM; hit rate 9% among 200,000; in the data active means inhibition above about 50%;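 further: promastigotes grown with compound for 44 hours at 28 °C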
* marks the source's active call; other numbers are inactive results; i = inactive; ? = inconclusive; . = not tested or not shown.

SMILES	MT stabilizer	HSV replic up	Dynein cargo inh	b-catenin transl	L major viab
COc1cccc(NC(=S)N(Cc2ccccn2)Cc2ccccc2Cl)c1	4	i	-1.2	1	62*
c1ccc(CCn2c(C3CC3)nc3ccccc32)cc1	1	i	-0.48	.	63*
Cc1ccc(-n2nc(C(=O)O)cc2-c2ccc(Cl)cc2)cc1	5	i	-1.6	2	-4
Cc1c(OCc2ccccc2)cccc1OCc1ccccc1	2	i	-0.48	.	-1
COc1ccc(-c2nn(-c3ccccc3)cc2/C=N/NC(=S)NC(C)C)cc1OC	2	i	1.9	1	61*
CC(=O)c1ccc(NC(=O)C2CC(=O)N(Cc3ccccc3)C2)cc1 (stereo not given)	2	i	-0.36	-4	6
C=CCNC(=O)/C(C#N)=C/c1ccccc1[N+](=O)[O-]	6	i	0.093	-1	4
Cc1cc(Nc2ccccc2)nc2cc(O)ccc12	8	i	1.1	-2	83*
COc1ccc([N+](=O)[O-])cc1NC(=O)c1ccc(CN(c2ccc(C)c(C)c2)S(C)(=O)=O)cc1	1	i	-0.4	-2	19
O=C(COc1cccnc1[N+](=O)[O-])NC1CCS(=O)(=O)C1 (stereo not given)	4	i	-0.25	-1	-5
O=C1c2cccc3cccc(c23)C(=O)N1CCN1CCN(C(=S)Nc2ccc(F)cc2)CC1	3	i	-0.18	-2	59*
COc1ccc(CN2CCC(CO)(CCOc3ccccc3)CC2)cc1C	4	i	-1.2	0	85*
Cc1nn(C)c(C)c1S(=O)(=O)N(CC(=O)Nc1ccc2c(c1)OCO2)c1ccc(C(C)C)cc1	3	i	-0.14	-5	50*
CCN(CC)N=Nc1ccc(C(=O)O)cc1	0	i	0.4	.	69*
O=C(O)CCC(=O)NCc1cn(-c2ccccc2)nc1-c1cccc(Br)c1	6	i	0.18	-1	59*
COc1ccc(C(CCNC(C)c2ccccc2)c2ccc(F)cc2)cc1 (stereo not given)	5	i	-3.2	3	100*
COc1ccc(NS(=O)(=O)c2cccc(N/C(=N\S(=O)(=O)c3ccccc3)c3ccc(F)cc3)c2)cc1	4	i	0.64	.	76*
COC(=O)[C@@]1(Cc2ccc(F)cc2)[C@H]2c3cc(C(=O)N(C)C)n(CCc4ccccn4)c3C[C@H]2CN1C(=O)c1ccccc1	3	i	-0.69	.	91*
CCN(c1ccccc1)S(=O)(=O)c1ccc(OC)c(NC(=O)CNCC(C)O)c1 (stereo not given)	6	i	-0.61	1	64*
OC(COc1ccc2ccccc2c1)Cn1ccnc1 (stereo not given)	5	i	-0.4	-3	98*
COc1ccc2c(c1)C=C(C(=O)OCc1cccnc1)CO2	6	i	-0.67	0	12
CS(=O)(=O)N1CCN(C2C3CC4CC(C3)CC2C4)CC1 (stereo not given)	4	i	-0.18	1	80*
CCn1c(SCC(=O)c2c[nH]c3ccccc23)nc2cc(S(=O)(=O)N3CCOCC3)ccc21	3	i	-1.7	7	66*
Cc1c(C(=O)C(=O)N2c3ccccc3CC2C)c2ccccc2n1C (stereo not given)	17*	i	-0.25	6	1
CC1=C(CC(=O)c2ccccc2)C(=O)c2ccccc2C1=O	2	.	0.42	.	94*
SMILES	MT stabilizer	HSV replic up	Dynein cargo inh	b-catenin transl	L major viab
COc1cccc(C(=O)/C=C/Nc2ccc(S(=O)(=O)Nc3cnc4ccccc4n3)cc2)c1	6	?	0.22	2	-7
CC(=O)c1c(C)[nH]c(C(=O)Nc2cccc(S(=O)(=O)N(C)c3ccccc3)c2)c1C	5	i	0.17	0	95*
Cc1ccc(C(=O)Nc2cc3ccccc3oc2=O)cc1	33*	i	-0.47	84*	-6
CC(=O)NC(Cc1c[nH]c2ccccc12)C(=O)Nc1ccc2c(c1)OCO2 (stereo not given)	2	i	-1.2	.	-3
CCOC(=O)c1ccccc1NC(=O)c1cn(-c2ccc(C)c(C)c2)c(=O)c2ccccc12	5	i	0.22	-3	98*
COc1ccc(C2Nc3ccc4ccccc4c3-c3c2c(=O)oc2ccccc32)cc1 (stereo not given)	3	i	0.85	-1	100*
N#CC1=C2N=C(N)c3c(sc4c3CCCCC4)N2C2=C(C(=O)CCC2)C1c1ccccc1 (stereo not given)	3	i	-1	-2	36
COc1cc(CN2CCC(CO)(CCOc3ccccc3)CC2)cc(OC)c1OC	.	i	-0.88	1	87*
COc1ccc2c(c1)C(c1ccc(N3CCOCC3)cc1)=NNC(c1cccnc1)=N2	4	i	0.33	0	4
CC(/C=C/c1ccccc1F)=N\NC(=O)c1cccc(F)c1	7	i	-0.33	-1	90*
CCNS(=O)(=O)c1ccc(NS(=O)(=O)c2cc(C)ccc2C)cc1	4	i	-0.49	2	-4
COc1cc(C(=O)NCC(=O)N/N=C(/C)c2cccs2)cc(OC)c1OC	3	i	0.38	0	65*
COc1ccc(C2C3=C(CC(c4ccco4)CC3=O)Nc3ccccc3N2C(C)=O)cc1 (stereo not given)	2	i	2.7	-4	-3
CCOc1cc2c(cc1OCC)C(c1ccc(OC)cc1)N(c1ccccc1)C(=O)C2 (stereo not given)	4	i	-0.25	0	10
Cc1nn(S(=O)(=O)c2ccc(Cl)cc2)c(C)c1Sc1ccc([N+](=O)[O-])cc1	3	i	1.1	1	82*
Cc1ccccc1OCCNC(=O)/C=C/c1ccc([N+](=O)[O-])cc1	4	i	0.31	1	16
CC(=O)CSc1nc(-c2cccs2)c(C#N)c(=O)[nH]1	2	i	0.28	0	-7
COc1ccc(CN2CCN(CC=C(C)C)C(CCO)C2)cc1Cn1cncn1 (stereo not given)	2	i	-1	2	-2
CN(C)Cc1nc2ccccc2c(=O)n1Cc1nc(-c2cccc([N+](=O)[O-])c2)cs1	3	i	-0.56	-2	52*
Brc1ccc(Oc2nnnn2-c2ccccc2)cc1	4	i	-0.52	.	-3
CCOC(=O)Cc1c(C)nc2c(-c3ccc(Cl)cc3)c(C)[nH]n2c1=O	5	i	-0.55	.	95*
Fc1ccc(N2CCN(c3nc(CN4CCOCC4)nc4scc(-c5ccccc5)c34)CC2)cc1	6	i	-0.41	-3	67*
CCOC(=O)c1c(C)n(C)c2ccc(OCC(O)CN3CCCCCC3)cc12 (stereo not given)	6	i	-0.45	.	98*
Cc1oc(C)c2c(=O)ccc3c(c12)OC(N)=C(C#N)C3c1ccccc1 (stereo not given)	6	i	-0.77	1	10
CCOc1ccc(C(=O)CC(=O)C(=O)NCCc2ccc(OC)c(OC)c2)cc1	2	i	-0.48	1	60*
O=C(CNC(=O)c1ccc(S(=O)(=O)N2CCCC2)cc1)N/N=C/c1ccc(Cl)cc1	1	i	-0.96	1	91*
